Assay results published in ChEMBL document CHEMBL3414473.
Values belong to the compound of their own block, whether it stands above or below them. The source made the active and inactive calls. The rule behind the calls is not given here.

Experiments:
[1] = biological target: RAC-alpha serine/threonine-protein kinase (Homo sapiens, UniProt P31749); assay: Binding affinity to GST-tagged PH domain of AKT (unknown origin) by surface Plasmon resonance spectroscopy
Method in brief: (§1)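 SPR: GST-tagged PH domain fusion protein immobilized on CM5 chip by amine coupling to about 17000 RU. Analyte injected at 1–20 µM at 30 µL/min; DMSO in samples and running buffer ≤1% (v/v). Kd obtained from sensorgram fitting.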

LNCaP [2] = assay: Antiproliferative activity against human LNCAP cells assessed as suppression of cell viability after 24 hrs by MTT assay; format: functional, cell-based
Method in brief: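 LNCaP cells seeded at 5000/well on poly-L-lysine-coated plates in 10% FBS; 24 h later exposed to agents in serum-free medium for 24 h. Viability expressed as percent of vehicle control; IC50 derived.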

[3] = biological target: T1, PH domain leucine-rich repeat-containing protein phosphatase 1 (Homo sapiens, UniProt O60346); assay: Inhibition of PHLPP1-mediated reduction in phosphorylation of Akt at Ser473 in human LNCAP cells after 24 hrs by Western blot analysis; format: cell-based
Method in brief: (§2)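 LNCaP or PC-3 cells treated at various concentrations for 24 h in serum-free medium. Lysed in SDS buffer (50 mM Tris pH 8, 10 mM EDTA, 1% SDS, protease inhibitors); equal protein run on SDS-PAGE and transferred to nitrocellulose. Primary antibodies 1:1000 overnight at 4 °C, HRP secondary 1:2000; detected by ECL.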

[4] = biological target: T1, PH domain leucine-rich repeat-containing protein phosphatase 1; assay: Inhibition of PHLPP1-mediated reduction in phosphorylation of Akt at Ser473 in human PC3 cells after 24 hrs by Western blot analysis; format: cell-based; conditions: PC-3; method in brief: as §2
LNCaP [5] = assay: Induction of Akt localization to human LNCAP cell membrane at 10 uM after 24 hrs by immunofluorescence staining analysis; format: functional, cell-based
Method in brief: (§3)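 LNCaP cells on poly-L-lysine-coated surfaces, treated in serum-free medium for 24 h. Fixed in 4% formaldehyde, permeabilized with 0.1% Triton X-100, blocked in 1% FBS, primary antibody (1:300) overnight, then Alexa Fluor secondary 2 h; DAPI nuclei; confocal imaging with cross-sectional fluorescence intensity analysis.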

LNCaP [6] = assay: Induction of PHLPP1 localization to human LNCAP cell membrane at 10 uM after 24 hrs by immunofluorescence staining analysis; format: functional, cell-based; method in brief: as §3
PC-3 [7] = assay: Antiproliferative activity against human PTEN-negative PC3 cells assessed as suppression of cell viability after 24 hrs by MTT assay in serum free medium; format: functional, cell-based
PrEC = assay: Antiproliferative activity against human PrEC cells assessed as suppression of cell viability after 24 hrs by MTT assay in serum free medium; format: cell-based
[8] = biological target: T1, PH domain leucine-rich repeat-containing protein phosphatase 1; assay: Inhibition of PHLPP1-mediated reduction in phosphorylation of Akt at Thr308 in human LNCAP cells after 24 hrs by Western blot analysis; format: cell-based; method in brief: as §2
[9] = biological target: T1, PH domain leucine-rich repeat-containing protein phosphatase 1; assay: Inhibition of PHLPP1-mediated reduction in phosphorylation of MDM2 in human LNCAP cells after 24 hrs by Western blot analysis; format: cell-based; method in brief: as §2
[10] = biological target: T1, PH domain leucine-rich repeat-containing protein phosphatase 1; assay: Inhibition of PHLPP1-mediated reduction in phosphorylation of IKK in human LNCAP cells after 24 hrs by Western blot analysis; format: cell-based; method in brief: as §2
[11] = biological target: T1, PH domain leucine-rich repeat-containing protein phosphatase 1; assay: Inhibition of PHLPP1-mediated reduction in phosphorylation of Akt at Thr308 in human PC3 cells after 24 hrs by Western blot analysis; format: cell-based; conditions: PC-3; method in brief: as §2
[12] = biological target: T1, PH domain leucine-rich repeat-containing protein phosphatase 1; assay: Inhibition of PHLPP1-mediated reduction in phosphorylation of MDM2 in human PC3 cells after 24 hrs by Western blot analysis; format: cell-based; conditions: PC-3; method in brief: as §2
[13] = biological target: T1, PH domain leucine-rich repeat-containing protein phosphatase 1; assay: Inhibition of PHLPP1-mediated reduction in phosphorylation of IKK in human PC3 cells after 24 hrs by Western blot analysis; format: cell-based; conditions: PC-3; method in brief: as §2
LNCaP [14] = assay: Induction of Akt localization to human LNCAP cell membrane at 5 uM after 24 hrs by immunofluorescence staining analysis; format: functional, cell-based; method in brief: as §3
LNCaP [15] = assay: Induction of PHLPP1 localization to human LNCAP cell membrane at 5 uM after 24 hrs by immunofluorescence staining analysis; format: functional, cell-based; method in brief: as §3
[16] = biological target: T1, PH domain leucine-rich repeat-containing protein phosphatase 1; assay: Binding affinity to GST-tagged PH domain of PHLPP1 (unknown origin) by surface Plasmon resonance spectroscopy; method in brief: as §1
[17] = biological target: T2, 3-phosphoinositide-dependent protein kinase 1 (Homo sapiens, UniProt O15530); assay: Binding affinity to GST-tagged PH domain of PDK1 (unknown origin) by surface Plasmon resonance spectroscopy; method in brief: as §1
T2 sequence (O15530 whole entry): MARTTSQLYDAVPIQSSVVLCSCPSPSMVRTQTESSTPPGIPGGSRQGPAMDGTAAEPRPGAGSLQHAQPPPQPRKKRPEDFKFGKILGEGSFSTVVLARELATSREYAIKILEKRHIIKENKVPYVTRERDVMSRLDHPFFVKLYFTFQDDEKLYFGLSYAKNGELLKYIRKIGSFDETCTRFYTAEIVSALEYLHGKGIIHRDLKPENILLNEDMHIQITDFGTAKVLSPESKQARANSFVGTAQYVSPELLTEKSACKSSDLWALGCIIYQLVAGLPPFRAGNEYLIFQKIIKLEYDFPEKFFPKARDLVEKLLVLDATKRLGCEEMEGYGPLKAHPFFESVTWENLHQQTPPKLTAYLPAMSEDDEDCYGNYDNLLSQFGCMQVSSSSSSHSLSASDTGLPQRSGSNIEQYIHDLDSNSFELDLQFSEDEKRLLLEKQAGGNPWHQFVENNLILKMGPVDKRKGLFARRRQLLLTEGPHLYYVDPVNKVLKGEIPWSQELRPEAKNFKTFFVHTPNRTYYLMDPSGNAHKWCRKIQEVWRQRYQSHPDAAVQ

Scaffold protein ILK = biological target: T3, Scaffold protein ILK (Homo sapiens, UniProt Q13418); assay: Binding affinity to GST-tagged PH domain of ILK (unknown origin) by surface Plasmon resonance spectroscopy; method in brief: as §1
T3 sequence (Q13418 whole entry): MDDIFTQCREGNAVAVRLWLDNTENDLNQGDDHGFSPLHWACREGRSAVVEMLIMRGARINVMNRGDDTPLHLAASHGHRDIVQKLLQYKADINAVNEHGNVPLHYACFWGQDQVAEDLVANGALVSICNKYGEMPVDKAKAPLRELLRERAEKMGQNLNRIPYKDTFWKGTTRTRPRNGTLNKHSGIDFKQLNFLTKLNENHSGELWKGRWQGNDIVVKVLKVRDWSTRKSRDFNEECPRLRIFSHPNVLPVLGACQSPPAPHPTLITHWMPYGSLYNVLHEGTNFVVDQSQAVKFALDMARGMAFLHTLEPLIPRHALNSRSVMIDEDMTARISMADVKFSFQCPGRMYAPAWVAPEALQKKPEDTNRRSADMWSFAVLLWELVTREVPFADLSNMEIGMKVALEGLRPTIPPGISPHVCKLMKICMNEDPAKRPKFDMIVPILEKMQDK

LNCaP [18] = assay: Induction of Akt-PHLPP1 complex to human LNCAP cell membrane after 24 hrs by immunofluorescence staining analysis; format: functional, cell-based
PC-3 [19] = assay: In vivo antitumor efficacy in human PC3 cells xenografted athymic nude mouse assessed as inhibition of tumor growth at 50 mg/kg, ip for 21 days relative to vehicle treated control; format: functional, organism-based; parameters: dose 50 mg/kg
Method in brief: (§4)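 Athymic nude mice given PC-3 cells sc (1 × 10⁶ per mouse); at about 50 mm³, randomized (n = 7) and dosed once daily for 21 days either ip at 50 mg/kg (vehicle saline/PEG400/DMSO/Tween 80, 65:20:10:5) or by oral gavage at 100 mg/kg (vehicle 0.5% methylcellulose/0.1% Tween 80 in water). Tumor volume measured weekly by calipers (width² × length × 0.52); phospho-proteins checked by Western blotting of tumor lysates.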

PC-3 [20] = assay: In vivo antitumor efficacy in human PC3 cells xenografted athymic nude mouse assessed as inhibition of tumor growth at 100 mg/kg, po for 21 days relative to vehicle treated control; format: functional, organism-based; parameters: dose 100 mg/kg; method in brief: as §4
PC-3 [21] = assay: In vivo antitumor efficacy in human PC3 cells xenografted athymic nude mouse assessed as decrease in phosphorylation of Akt at Ser473 in tumor at 100 mg/kg, po for 21 days relative to vehicle treated control; format: functional, organism-based; parameters: dose 100 mg/kg; method in brief: as §4
PC-3 [22] = assay: In vivo antitumor efficacy in human PC3 cells xenografted athymic nude mouse assessed as decrease in phosphorylation of Akt at Thr308 in tumor at 100 mg/kg, po for 21 days relative to vehicle treated control; format: functional, organism-based; parameters: dose 100 mg/kg; method in brief: as §4
PC-3 [23] = assay: In vivo antitumor efficacy in human PC3 cells xenografted athymic nude mouse assessed as decrease in phosphorylation of MDM2 in tumor at 100 mg/kg, po for 21 days relative to vehicle treated control; format: functional, organism-based; parameters: dose 100 mg/kg; method in brief: as §4
PC-3 [24] = assay: In vivo antitumor efficacy in human PC3 cells xenografted athymic nude mouse assessed as decrease in phosphorylation of IKK in tumor at 100 mg/kg, po for 21 days relative to vehicle treated control; format: functional, organism-based; parameters: dose 100 mg/kg; method in brief: as §4

Sequence of RAC-alpha serine/threonine-protein kinase (P31749 whole entry, the tested form may be a part): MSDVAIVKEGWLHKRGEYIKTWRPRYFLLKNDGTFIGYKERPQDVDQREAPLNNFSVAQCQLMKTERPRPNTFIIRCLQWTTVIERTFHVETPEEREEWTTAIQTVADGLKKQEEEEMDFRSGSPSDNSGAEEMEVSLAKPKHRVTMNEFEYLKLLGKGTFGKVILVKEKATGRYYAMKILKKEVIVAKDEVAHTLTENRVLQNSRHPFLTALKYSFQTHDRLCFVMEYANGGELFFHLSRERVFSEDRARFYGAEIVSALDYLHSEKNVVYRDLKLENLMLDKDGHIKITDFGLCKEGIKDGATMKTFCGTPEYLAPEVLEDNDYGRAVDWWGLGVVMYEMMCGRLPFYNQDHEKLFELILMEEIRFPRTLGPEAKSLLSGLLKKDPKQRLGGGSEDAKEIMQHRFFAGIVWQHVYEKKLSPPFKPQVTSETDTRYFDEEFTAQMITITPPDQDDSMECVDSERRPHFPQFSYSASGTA
T1 sequence (O60346 whole entry, the tested form may be a part): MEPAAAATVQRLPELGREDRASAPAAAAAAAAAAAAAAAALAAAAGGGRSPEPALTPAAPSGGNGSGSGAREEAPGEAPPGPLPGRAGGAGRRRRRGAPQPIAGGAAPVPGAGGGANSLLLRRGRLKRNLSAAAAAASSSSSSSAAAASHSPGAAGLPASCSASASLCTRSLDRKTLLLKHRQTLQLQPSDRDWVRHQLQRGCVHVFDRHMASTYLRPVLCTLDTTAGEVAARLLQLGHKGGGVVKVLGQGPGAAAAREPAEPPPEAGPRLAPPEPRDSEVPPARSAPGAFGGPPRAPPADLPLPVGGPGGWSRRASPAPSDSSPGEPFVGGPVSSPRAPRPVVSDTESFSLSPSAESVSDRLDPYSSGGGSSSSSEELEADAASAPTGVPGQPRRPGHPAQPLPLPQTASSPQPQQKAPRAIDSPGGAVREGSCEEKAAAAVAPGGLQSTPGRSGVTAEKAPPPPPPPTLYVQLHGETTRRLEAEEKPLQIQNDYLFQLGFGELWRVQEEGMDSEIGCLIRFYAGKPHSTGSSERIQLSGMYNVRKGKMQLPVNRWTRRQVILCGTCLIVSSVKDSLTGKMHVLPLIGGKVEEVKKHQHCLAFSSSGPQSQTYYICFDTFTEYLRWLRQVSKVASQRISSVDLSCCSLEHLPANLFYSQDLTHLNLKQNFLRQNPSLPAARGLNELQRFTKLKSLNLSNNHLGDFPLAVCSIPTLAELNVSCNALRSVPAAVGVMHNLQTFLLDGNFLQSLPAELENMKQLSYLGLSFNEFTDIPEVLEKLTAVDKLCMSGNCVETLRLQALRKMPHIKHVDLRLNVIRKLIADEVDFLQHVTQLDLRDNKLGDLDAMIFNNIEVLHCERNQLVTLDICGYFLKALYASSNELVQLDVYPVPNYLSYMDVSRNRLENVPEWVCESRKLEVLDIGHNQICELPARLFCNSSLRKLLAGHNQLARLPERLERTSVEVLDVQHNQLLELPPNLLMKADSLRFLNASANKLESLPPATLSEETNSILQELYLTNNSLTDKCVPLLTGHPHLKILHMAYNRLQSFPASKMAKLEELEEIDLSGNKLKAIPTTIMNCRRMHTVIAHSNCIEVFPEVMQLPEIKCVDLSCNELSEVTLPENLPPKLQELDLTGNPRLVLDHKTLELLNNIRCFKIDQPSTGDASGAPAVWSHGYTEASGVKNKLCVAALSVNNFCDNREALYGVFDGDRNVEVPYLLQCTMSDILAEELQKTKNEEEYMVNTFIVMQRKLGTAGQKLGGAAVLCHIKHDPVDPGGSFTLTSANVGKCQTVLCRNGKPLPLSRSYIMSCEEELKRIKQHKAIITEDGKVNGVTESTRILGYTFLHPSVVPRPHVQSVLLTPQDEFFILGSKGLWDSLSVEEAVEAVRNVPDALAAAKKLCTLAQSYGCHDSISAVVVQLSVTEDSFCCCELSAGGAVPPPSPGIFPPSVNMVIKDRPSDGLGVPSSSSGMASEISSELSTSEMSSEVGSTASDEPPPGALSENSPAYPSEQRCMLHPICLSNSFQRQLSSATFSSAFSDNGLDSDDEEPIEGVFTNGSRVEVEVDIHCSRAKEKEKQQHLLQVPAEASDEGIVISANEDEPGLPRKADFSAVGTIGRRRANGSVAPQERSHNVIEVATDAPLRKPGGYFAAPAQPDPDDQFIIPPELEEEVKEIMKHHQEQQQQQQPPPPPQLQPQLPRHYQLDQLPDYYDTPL

Kd [1]: 0.35 µM
IC50 (LNCaP [2]): 20 µM
inhibition [3]: inactive
inhibition [4]: inactive
SMILES: CC(C)CCCC1(C)CCc2cc(S(N)(=O)=O)cc(F)c2O1 (centres undefined)
Activity (LNCaP [5]): inactive
Activity (LNCaP [6]): inactive

Kd [1]: 0.34 µM
IC50 (LNCaP [2]): 9 µM
SMILES: CC(C)CCCC1(C)CCc2cc(O)cc(F)c2O1 (centres undefined)

Kd [1]: 0.39 µM
IC50 (LNCaP [2]): 8 µM
SMILES: CC(C)CCCC1(C)CCc2cc(O)cc(Br)c2O1 (centres undefined)

Kd [1]: 0.52 µM
SMILES: Cc1c(O)cc2c(c1C)OC(C)(CCCC(C)C)CC2 (racemic)

Kd [1]: 0.32 µM
IC50 (LNCaP [2]): 18 µM
SMILES: Cc1cc(O)cc2c1OC(C)(CCCC(C)C)CC2=O (centres undefined)

Kd [1]: 0.45 µM
IC50 (LNCaP [2]): 8 µM
SMILES: CC(C)CCCC1(C)CCc2cc(O)cc(C(F)(F)F)c2O1 (centres undefined)

Kd [1]: 0.28 µM
IC50 (LNCaP [2]): > 30 µM
SMILES: CC(C)CCCC1(C)CC(=O)c2cc(O)ccc2O1 (centres undefined)

Kd [1]: 1.88 µM
IC50 (LNCaP [2]): 26 µM
SMILES: COc1cc(O)cc2c1OC(C)(CCCC(C)C)CC2 (centres undefined)

Kd [1]: 0.21 µM
IC50 (LNCaP [2]): > 30 µM
SMILES: CC(C)CCCC1(C)CCc2cc(N)ccc2O1 (centres undefined)

Kd [1]: 0.41 µM
SMILES: Cc1c(O)cc2c(c1C)OC(C)(CCCC(C)C)CC2=O (centres undefined)

Kd [1]: 0.22 µM
IC50 (LNCaP [2]): 4.5 µM
inhibition [3]: Dose-dependent effect
inhibition [8]: inactive
inhibition [9]: Dose-dependent effect
inhibition [10]: Dose-dependent effect
inhibition [4]: Dose-dependent effect
inhibition [11]: inactive
inhibition [12]: Dose-dependent effect
inhibition [13]: Dose-dependent effect
Kd [16]: 0.69 µM
Kd [17]: 11.1 µM
Kd (Scaffold protein ILK): 13.1 µM
SMILES: CC(C)CCCC1(C)CCc2cc(S(N)(=O)=O)cc(Br)c2O1 (centres undefined)
Activity (PC-3 [7]): Active
Activity (PrEC): Non-toxic
Activity (LNCaP [14]): Active
Activity (LNCaP [15]): Active

Kd [1]: 0.41 µM
IC50 (LNCaP [2]): 7.5 µM
SMILES: Cc1cc(O)cc2c1OC(C)(CCCC(C)C)CC2 (centres undefined)

Kd [1]: 0.03 µM
IC50 (LNCaP [2]): 10 µM
SMILES: Cc1cc(O)cc2c1NC(C)(CCCC(C)C)CC2 (centres undefined)

Kd [1]: 1.18 µM
IC50 (LNCaP [2]): 27 µM
SMILES: CC(C)CCCC1(C)CCc2cc(O)cc(O)c2O1 (centres undefined)

Kd [1]: 0.35 µM
IC50 (LNCaP [2]): 10 µM
SMILES: CC(C)CCCC1(C)CCc2cc(O)ccc2O1 (centres undefined)

Kd [1]: 8.5 µM
IC50 (LNCaP [2]): > 30 µM
SMILES: COc1cc2c(c(C)c1C)OC(C)(CCCC(C)C)CC2 (centres undefined)
Activity (PC-3 [7]): inactive
Activity (PrEC): Non-toxic

Kd [1]: 0.98 µM
IC50 (LNCaP [2]): 23 µM
SMILES: CC(C)CCCC1(C)CCc2ccc(O)c(O)c2O1 (centres undefined)

inhibition [3]: Dose-dependent effect
inhibition [8]: inactive
inhibition [9]: Dose-dependent effect
inhibition [10]: Dose-dependent effect
inhibition [4]: Dose-dependent effect
inhibition [11]: inactive
inhibition [12]: Dose-dependent effect
inhibition [13]: Dose-dependent effect
SMILES: Cc1c(O)cc2c(c1C)O[C@](C)(CCCC(C)C)CC2
Activity (PrEC): Non-toxic
Activity (LNCaP [5]): Active
Activity (LNCaP [6]): Active
Activity (LNCaP [18]): Dose-dependent effect
Activity (PC-3 [19]): Active
Activity (PC-3 [20]): inactive
Activity (PC-3 [21]): inactive
inhibition (PC-3 [22]): inactive
Activity (PC-3 [23]): inactive
Activity (PC-3 [24]): inactive

IC50 (LNCaP [2]): > 100 µM
SMILES: Cc1c(O)cc2c(c1C)O[C@](C)(CCC[C@H](C)CCC[C@H](C)CCCC(C)C)CC2 [GAMMA-TOCOPHEROL]

SMILES: CC(C)CCCC1(C)CCc2c(O)cccc2O1 (centres undefined)
Kd [1]: 0.34 µM
IC50 (LNCaP [2]): 11 µM
